Screening data: PubChem, Johns Hopkins Ion Channel Center
KCNQ1 block – inhibitors of human KCNQ1 potassium channel | P51787 | CHO-K1 KCNQ1, FluxOR thallium flux fluorescence; hits give high values | B-score at 10 µM | actives 1.3% (n = 310,000);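 active = compounds whose thallium flux B-score, printed positive for inhibition, exceeds three library SD while starting fluorescence stays within three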;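 note: channel opened by potassium depolarization with thallium stimulus after 20 min compound exposure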
Kir21 block – blocks the mouse Kir2.1 inward-rectifier potassium channel | B-score at 10 µM | actives 0.85% (n = 310,000) | HEK293-Kir2.1, FluxOR thallium flux fluorescence; hits give low values | AID 1672;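 active = fluorescence ratio B-score at or below minus 3 SD of library scores, with starting-brightness B-score within 2 SD, cut at about -4.2 in these data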;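 note: channel flux triggered by added potassium and thallium sulfate stimulus; B-score of peak minus minimum fluorescence over baseline after thallium stimulus; more negative B-score means stronger Kir2.1 block with less thallium influx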
Target sequence (P35561 whole entry, looked up): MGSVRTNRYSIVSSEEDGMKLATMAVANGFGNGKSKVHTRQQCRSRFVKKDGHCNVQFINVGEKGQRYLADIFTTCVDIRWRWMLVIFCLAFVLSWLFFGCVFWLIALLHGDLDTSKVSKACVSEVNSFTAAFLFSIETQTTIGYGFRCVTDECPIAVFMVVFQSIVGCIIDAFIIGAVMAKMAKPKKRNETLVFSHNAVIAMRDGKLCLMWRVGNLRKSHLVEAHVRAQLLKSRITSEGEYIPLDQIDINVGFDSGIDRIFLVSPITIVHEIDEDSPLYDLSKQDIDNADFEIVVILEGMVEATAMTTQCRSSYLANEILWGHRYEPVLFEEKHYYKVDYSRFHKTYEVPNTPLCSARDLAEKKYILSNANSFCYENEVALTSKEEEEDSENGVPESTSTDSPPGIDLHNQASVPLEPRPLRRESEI
hERG rescue – compounds protecting human hERG from proarrhythmic drug block; CHO-hERG, FluxOR thallium flux, dofetilide IC70 present; activation (rescue from dofetilide block), less the hit threshold, % at 10 µM; actives 0.51% (n = 310,000); AID 1511;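 active = activation above the mean of controls blocked by dofetilide plus 5 SD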;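 note: thallium influx through hERG after potassium depolarization seen as dye fluorescence rise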
KCNK9 inh – human KCNK9 channel inhibition | HEK293 KCNK9, FluxOR thallium flux fluorescence; hits give low values | B-score at 10 µM | actives 1.2% (n = 310,000);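 active = ratio B-score over 3 SD below the library mean, with starting fluorescence within 5 SD of its mean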;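 note: negative B-score means less thallium flux so channel inhibition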
KCNK3 block – human KCNK3 channel inhibition, primary screen; O14649; CHO-KCNK3 thallium flux, FluxOR fluorescence; hits give low values; B-score at 10 µM; actives 0.84% (n = 340,000);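 active = B-score under library mean minus 4 SD, starting fluorescence ratio at most library mean plus 5 SD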;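 note: more negative B-score means stronger inhibition of thallium flux through KCNK3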
KCNQ1 pot – human KCNQ1 channel potentiation or activation; P51787; CHO-K1 KCNQ1, thallium flux FluxOR fluorescence; hits give high values; B-score at 10 µM; actives 0.35% (n = 310,000); AID 2648;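 active = fluorescence ratio B-score, a plate-corrected score, at least three library SD, with initial intensity B-score within 5 SD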
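Schedule – 37 °C overnight plating, 90-min dark dye load, 20-min compound pretreatment · System – stable KCNQ1 CHO-K1 line · Probe or stimulus – thallium- and potassium-containing depolarizing buffer · Measured by – kinetic FluxOR fluorescence, 10 s baseline plus 110 s post-stimulus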
KCNK9 block conf – confirmation of human KCNK9 potassium channel inhibitors; actives 43% (n = 4,900); shares compounds with KCNK9 inh; HEK293 KCNK9 cells, FluxOR thallium flux fluorescence; inhibition, % at 10 µM;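 active = thallium signal inhibited by more than 5 SD of the compound-free buffer control wells, on both duplicate plates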;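 note: 0% = assay buffer control wells without compound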
Kir2-1 spec – tests whether KCNK9 modulators also affect mouse Kir2.1. shares compounds with KCNK9 inh. Kir2.1 cells, FluxOR thallium flux fluorescence. inhibition, % at 10 µM. actives 4% (n = 4,900);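 active = thallium signal drop more than 5 SD beyond the mean of the no-compound control wells, seen in both duplicate plates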;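 note: signal is fluorescence rise after thallium addition divided by baseline fluorescence; plate controls were assay buffer only for no effect and full block by chlorpromazine control for full effect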
HEK293 Tl ctr – second counter-screen for KCNK9 modulators: effect in non-induced cells | shares compounds with KCNK9 inh | non-induced KCNK9-HEK293, FluxOR thallium flux | inhibition, % at 10 µM | actives 40% (n = 4,900) | AID 492997;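 active = thallium signal drop beyond 5 SD of the untreated control mean, on both duplicate plates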;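 note: plate controls were buffer only IC0 wells for no effect and SID17386958 at its maximal inhibitory level for full effect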
An asterisk follows results filed as active; i = inactive; / = no result given. A selection: hits, their analogues and other compounds. The true share with any hit is near 3.8%.

SMILES	KCNQ1 block	Kir21 block	hERG rescue	KCNK9 inh	KCNK3 block	KCNQ1 pot	KCNK9 block conf	Kir2-1 spec	HEK293 Tl ctr
CC1COC(c2cccn2Cc2ccccc2Cl)=N1 (centres undefined)	i	-2.4	-5	i	i	i	/	/	/
CCOC(=O)C1=C(C)NC(C)=C(C(=O)OC)C1c1cccc([N+](=O)[O-])c1 (centres undefined)	i	1.2	-8	i	i	i	/	/	/
Cc1ccc(NC(=O)c2cc(-c3cc(C)c(C)cc3O)n[nH]2)cc1C	i	-0.03	-5	i	i	i	/	/	/
COc1ccc(OC)c(C(=O)NC(CC(N)=O)c2ccc(N3CCC(Cc4ccccc4)CC3)c([N+](=O)[O-])c2)c1 (centres undefined)	i	-1.8	-16	-11*	i	i	55%*	i	i
COC(=O)C(Cc1ccc(OC(=O)c2ccc(C)cc2)cc1)N1Cc2ccccc2C1=O (centres undefined)	i	0.89	-4	i	i	i	i	i	i
Cc1ccc(-c2cc(-c3ccccc3)nc(N/N=C/c3cccnc3)n2)cc1	i	1	-14	i	i	i	/	/	/
CN(C)C1=NCCN1CCc1ccc(F)cc1	/	/	/	/	i	/	/	/	/
CCOC(=O)CSc1nc2c(sc(=S)n2-c2ccccc2OC)c(=O)n1-c1ccccc1OC	i	2	-4	-10*	i	i	i	i	31%*
c1ccc(OCc2noc(CN3CCC(C4CCCCC4)C3)n2)cc1 (centres undefined)	i	0.78	-7	i	i	i	i	i	i
Cc1ccc(/C=C/C(O)=C2/C(=O)N(C)C3(C)CC2c2ccccc2O3)cc1 (centres undefined)	i	2	-10	-8.3*	i	i	52%*	i	42%*
O=S(=O)(c1ccc(F)c(F)c1)N1CCN(CCc2ccccc2)CC1	i	0.65	-5	i	i	i	i	i	i
COC(=O)C1=C(C(=O)OC)SC(=C2C(=S)C(C)(C)N(C(=O)CC(C)C)c3ccccc32)S1	i	-1.3	-13	-11*	i	i	26%*	i	32%*
COc1ccc(CN2CCC(n3nccc3NC(=O)c3cccc(F)c3)CC2)cc1O	i	0.6	-13	i	i	i	/	/	/
COc1ccc(NC(=O)CN2CCN(c3ccccn3)CC2)cc1Cl	i	-0.42	-2	i	i	i	/	/	/
COc1ccc(-n2c(Cc3cccn3C)nnc2SCC(=O)Nc2cccc(NC(C)=O)c2)cc1	i	0.92	-12	i	i	i	/	/	/
CN(CC(=O)Nc1ccccc1Br)C(=O)CN1CCN(c2ccccc2Cl)CC1	/	/	/	/	i	/	/	/	/
CCOc1ccc(C(c2nnnn2C(C)(C)C)N2CCN(C(=O)c3ccco3)CC2)cc1 (centres undefined)	i	-0.14	-8	i	i	i	/	/	/
CC(C)N(C(C)C)S(=O)(=O)c1ccc(N2CCc3ccccc3C2)nc1	i	2.1	-10	i	i	i	i	i	i
O=C(Nc1ccc2c(c1)OCO2)NC1CCN(Cc2ccccc2)CC1	i	-1.3	-4	i	i	i	/	/	/
O=C1N(Cc2ccccc2)CC2(Br)COCOC12O (centres undefined)	/	/	/	/	i	/	/	/	/
Cc1cccc(Oc2ccc(S(=O)(=O)N3CCCCC3)cc2N)c1	i	0.65	-23	-10*	i	i	50%*	i	31%*
Cc1ccc(NC(=O)C2CCN(S(=O)(=O)c3c(C)noc3/C=C/c3ccco3)CC2)nc1	i	3.8	-5	i	i	i	/	/	/
O=C(c1ccco1)N(Cc1ccc([N+](=O)[O-])cc1)c1ccc(Cl)cc1	i	1.1	-12	i	i	i	/	/	/
COc1ccc(C(=O)C2CCCN(S(=O)(=O)c3ccccc3F)C2)c(C)c1 (centres undefined)	i	0.02	-10	i	i	i	/	/	/
COc1cc(CN2CCN(CC#Cc3ccccc3)CC2CCO)cc(OC)c1 (centres undefined)	i	-1.5	-9	i	i	i	/	/	/
SMILES	KCNQ1 block	Kir21 block	hERG rescue	KCNK9 inh	KCNK3 block	KCNQ1 pot	KCNK9 block conf	Kir2-1 spec	HEK293 Tl ctr
CCCc1nc2sc3c(c2c(=O)n1NC(=O)c1ccco1)CC(C)(C)OC3	i	0.17	-11	i	i	i	/	/	/
COc1cccc(C2(C)NC(=O)N(CC(=O)Nc3ccc(N4CCOCC4)cc3)C2=O)c1 (centres undefined)	/	/	/	/	i	/	/	/	/
CCn1nnnc1SCC(=O)N1c2ccccc2Sc2ccccc21	i	-0.52	1	i	i	i	i	i	i
COc1cc(OC)nc(Oc2cccc(Cl)c2C)n1	i	-0.2	-7	i	i	i	/	/	/
COc1ccc(S(=O)(=O)Nc2cccc(S(=O)(=O)N3CCCCCC3)c2)cc1	i	-2	-15	-8.2*	i	i	42%*	i	28%*
CC(=O)NNc1cc(C)nc(N)n1	i	-0.48	-2	i	i	i	/	/	/
CCCOC(=O)Cn1cnc2scc(-c3ccc(C)cc3)c2c1=O	i	0.9	-8	i	i	i	i	i	i
CCCCCCC(=O)NNC(=O)c1c(O)c2ccccc2n(CCC)c1=O	i	-1.5	-5	i	i	i	/	/	/
S=C(NCCc1ccccc1)N/N=C/c1ccccc1Cl	i	-1.4	-4	i	i	i	i	i	i
COC(=O)C(NC(=O)c1ccccc1C)(Nc1ncc(S(=O)(=O)c2ccc([N+](=O)[O-])cc2)s1)C(F)(F)F (centres undefined)	i	0.34	-12	i	i	i	i	i	i
C/C(=N\NC(=S)NCCc1ccccc1)c1ccc(Cl)cc1	i	1.3	0	i	i	i	i	i	i
Cc1ccc(OC(C)C(=O)N2CC(=O)Nc3ccccc32)c(C)c1 (centres undefined)	i	-1.6	-1	i	i	i	/	/	/
Cc1[nH]c2ccccc2c1/C=N/NC(=O)c1cc(-c2cccs2)[nH]n1	i	1.2	-10	-10*	i	i	i	i	i
CCC(SC1=N/C(=C/c2ccccc2OC)C(=O)N1c1ccccc1)C(=O)Nc1cc(C)on1 (centres undefined)	i	-0.04	-11	i	i	i	/	/	/
O=C(N/N=C\c1cccc(Cl)c1)c1ccc(Cn2cc(Br)c([N+](=O)[O-])n2)o1	i	-1.4	-10	-16*	i	i	68%*	i	32%*
